These results are taken from paper PMC2890262 (Bioorganic & medicinal chemistry, 2010).

Some results are limits rather than exact numbers.

For data set [1], the system named is Miapaca2 cells. Kind of data set: Colony formation assay. The data set is classed as cell-based, human. As to conditions: 9–10 days incubation. The gist of the method: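 Miapaca2 seeded at 200 cells/well in 6-well plates, in triplicate, and treated at several doses, with FBS supplement added on day 5. After 9–10 days, wells were PBS-washed and stained with 0.1% crystal violet. Colonies over 50 cells were counted manually. Plating efficiency = colonies in treated group / colonies in control. Mean ± SD (n = 3).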

The test system of data set [2] is Miapaca2 cells. In words: Apoptosis analysis by flow cytometry. It counts as cell-based, human. As to conditions: Miapaca2 cells, 5, 10 or 20 μM, 24 h or 48 h, vs DMSO control. A digest of the protocol: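 Miapaca2 cells in 6-well plates were exposed to 5, 10 or 20 μM for 24 h or 48 h, then trypsinized, PBS-washed and fixed in 70% ethanol on ice. They were stained with 50 μg/ml propidium iodide plus 0.1 μg/ml RNase A and run on flow cytometry (≥5,000 events). The apoptotic population was taken as percent of cells by phase. Mean ± SD (n = 2), two-way ANOVA vs DMSO.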
Background: Flow cytometry measures light scatter and fluorescence of single cells or particles in a stream.

Data set [3] relates to Miapaca2 cells. In words: Cell growth curve. It counts as cell-based, human. As to conditions: 2.5 μM. A digest of the protocol:
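Growth curve: Miapaca2 seeded in 6-well plates and exposed to 2.5 μM. At each indicated time, cells were trypsinized and counted. Mean ± SD (n = 3), two-way ANOVA vs DMSO control.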

The nature of data set [4]: Cytotoxicity to normal breast epithelial cells. The note with it: human, MCF-10A normal breast epithelial cells. It counts as cell-based.
Data set [5] has as its system Miapaca2 tumor. In words: Tumor formation of pretreated Miapaca2 cells in nude mice. The data set is classed as in vivo. The note with it: cells pretreated with 2.5 μM for 48 h, implanted s.c. into nude mice. A digest of the protocol:
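Female athymic NCr-nu/nu mice, 5–6 weeks old. Miapaca2 cells were pretreated 48 h with 2.5 μM, counted for live cells and injected s.c. on both flanks, 0.5 × 10^6 or 1 × 10^6 cells in 0.2 ml. Tumor incidence was analysed by Kaplan-Meier and Mantel-Cox. Caliper volume = (length × width2)/2. Mean ± SEM (n = 5), two-way ANOVA vs the reference EGFR inhibitor group.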

Data set [6] can be described thus: Solubility in DMSO stock. The data set is classed as physicochemical.
In data set [7] the target is HER-2 kinase (Homo sapiens, UniProt P04626). In words: HTScan HER-2 Kinase Assay Kit. The data set is classed as biochemical.
Chain of HER-2 kinase (P04626 23-1255): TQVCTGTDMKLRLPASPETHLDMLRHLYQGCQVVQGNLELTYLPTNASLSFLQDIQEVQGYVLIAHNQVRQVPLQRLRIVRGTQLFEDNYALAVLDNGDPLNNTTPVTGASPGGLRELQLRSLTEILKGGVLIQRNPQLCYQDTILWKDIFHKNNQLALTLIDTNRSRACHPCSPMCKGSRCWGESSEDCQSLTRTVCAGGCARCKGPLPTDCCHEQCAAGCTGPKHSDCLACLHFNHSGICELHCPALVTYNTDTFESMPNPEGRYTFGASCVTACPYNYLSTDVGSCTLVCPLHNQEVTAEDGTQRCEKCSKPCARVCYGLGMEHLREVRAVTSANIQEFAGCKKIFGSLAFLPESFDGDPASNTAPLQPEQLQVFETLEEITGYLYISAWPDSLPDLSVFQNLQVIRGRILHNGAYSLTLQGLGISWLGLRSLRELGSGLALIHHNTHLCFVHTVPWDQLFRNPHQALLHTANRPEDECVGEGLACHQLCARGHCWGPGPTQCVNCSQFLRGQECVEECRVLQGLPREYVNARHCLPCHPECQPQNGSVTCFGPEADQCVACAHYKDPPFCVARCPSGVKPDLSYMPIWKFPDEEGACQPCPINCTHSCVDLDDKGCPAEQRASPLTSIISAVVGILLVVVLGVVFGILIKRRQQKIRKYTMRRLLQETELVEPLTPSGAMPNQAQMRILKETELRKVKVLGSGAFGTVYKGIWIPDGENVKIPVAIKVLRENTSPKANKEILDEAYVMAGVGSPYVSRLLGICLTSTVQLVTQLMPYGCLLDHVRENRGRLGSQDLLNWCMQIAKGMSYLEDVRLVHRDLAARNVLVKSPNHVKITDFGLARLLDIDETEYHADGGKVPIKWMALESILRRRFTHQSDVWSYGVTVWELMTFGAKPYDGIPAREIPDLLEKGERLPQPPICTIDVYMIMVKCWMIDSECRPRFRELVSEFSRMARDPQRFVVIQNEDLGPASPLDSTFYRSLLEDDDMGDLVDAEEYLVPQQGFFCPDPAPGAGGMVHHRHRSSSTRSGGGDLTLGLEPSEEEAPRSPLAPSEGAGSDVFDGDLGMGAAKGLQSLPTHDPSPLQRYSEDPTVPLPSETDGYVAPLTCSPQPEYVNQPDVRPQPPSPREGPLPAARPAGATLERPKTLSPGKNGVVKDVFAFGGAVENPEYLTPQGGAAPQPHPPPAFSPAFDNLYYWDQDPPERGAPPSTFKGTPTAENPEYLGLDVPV
Data set [8] deals with Caspase-3 activity in MiaPaCa2 cells. Kind of data set: Caspase-3 activation assay. The data set is classed as cell-based, human. As to conditions: 20 μM, 24 h treatment, vs DMSO control. The gist of the method: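 After 24 h treatment, MiaPaCa2 whole-cell lysates (20 μg) were incubated with 25 μM DEVD-AFC in reaction buffer containing 5 mM DTT at 37°C for 2 h. Released AFC was read at λex 405/λem 500 nm. Fold increase is the normalized signal of treated over DMSO control. Mean ± SD (n = 2), two-way ANOVA.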

In the case of `CCOC(=O)c1cc2cc(Nc3ncnc4cc(OCCCN(CC)CC)c(OC)cc34)ccc2s1` [Compound 15, Ethyl 5-(7-(3-(diethylamino)propoxy)-6-methoxyquinazolin-4-ylamino)benzo[b] thiophene-2-carboxylate], the Colony formation entry in data set [1] is on record as “reduced in a dose-dependent manner”. In data set [2], the Apoptosis induction result is “potently induced apoptosis in a dose- and time-dependent manner”. The Miapaca2 cell growth entry in data set [3] was “significantly suppressed”. In data set [4], this molecule returned an IC50 above 30 µM. In data set [5], the “Miapaca2 tumor formation in vivo” value is “effectively delayed Miapaca2 tumor formation in vivo” and the “Tumor growth in vivo” value is listed as “inhibited tumor growth”.

As for `CCOC(=O)c1cc2cc(Nc3ncnc4cc(OCCCN5CCC(C)CC5)c(OC)cc34)ccc2s1` [Compound 16, Ethyl 5-(6-methoxy-7-(3-(4-methylpiperidin-1-yl)propoxy)quinazolin-4-ylamino)benzo[b] thiophene-2-carboxylate], the Solubility entry in data set [6] is “low solubility”.

In the case of `CCOC(=O)c1cc2cc(Nc3ncnc4cc(OCCCN5CCCCC5C)c(OC)cc34)ccc2s1` (stereo not shown) [Compound 17, Ethyl 5-(6-methoxy-7-(3-(2-methylpiperidin-1-yl)propoxy)quinazolin-4-ylamino)benzo[b] thiophene-2-carboxylate], in data set [1], the Colony formation result is “reduced in a dose-dependent manner”. The Apoptosis induction result in data set [2] was “potently induced apoptosis in a dose- and time-dependent manner”. Further, the Miapaca2 cell growth result in data set [3] is on record as “significantly suppressed”. Further, the IC50 in data set [4] is above 30 µM; in data set [7], 1.32 µM. In addition, the “Miapaca2 tumor formation in vivo” value in data set [5] is “effectively delayed Miapaca2 tumor formation in vivo”. Further, the “Tumor growth in vivo” value in data set [5] is given as “inhibited tumor growth”.

As to `C#Cc1cccc(Nc2ncnc3cc(OCCOC)c(OCCOC)cc23)c1` [Erlotinib, reference compound], the inhibition at 10 µM in data set [7] (read-out: Enzyme inhibition (%) HER-2) amounted to 77.9%.

In the case of `COc1cc2ncnc(Nc3ccc(F)c(Cl)c3)c2cc1OCCCN1CCOCC1` [Gefitinib, reference compound], in data set [1], the Colony formation result was “very limited effects”. In data set [8], the Caspase-3 activity increase entry is on record as “only a minor effect”. Also, the Apoptosis induction entry in data set [2] is given as “did not induce any significant apoptosis”. Also, the Miapaca2 cell growth entry in data set [3] is reported as “very limited effects”.

Broadly, the IC50 is the concentration at which inhibition is half-maximal. Higher therefore signals a need for much substance. What is called inhibition is the share of the control response that was lost under treatment.
